# Assay results pooled from the literature.
# Each line is one published result; the experiments were not run side by side.
# Target: Mitogen-activated protein kinase 14 (MAPK14, Homo sapiens, UniProt Q16539)
SMILES,observed,mode,technique,tested at,quantity,result
C#Cc1n[nH]c2c(-c3cn(C(C)c4ccccn4)c(=O)[nH]c3=O)cc(F)cc12 (stereo not shown),enzyme activity,inhibitor,,1 µM,inhibition,-4.4%
Cc1nn(C)cc1-c1nc2c(N3CCN(Cc4ccc(Cl)cc4)CC3)c(Cl)cnc2[nH]1,binding,,competition with immobilised ligand,1 µM,remaining binding,71%
O=c1[nH]c2ccccc2n1C1CCN(Cc2ccc(-c3[nH]c4cc5ncnc5cc4nc3-c3ccccc3)cc2)CC1,cell-free assay,,,0.5 µM,remaining signal,99.7%
Cn1cncc1[C@@](O)(COc1ccc(C#N)cc1-c1ccc(OC(F)(F)F)cc1)c1ccc(C#N)cc1,cell-free assay,,competition with immobilised ligand,1 µM,remaining binding,100%
COc1cc(Cl)c(C(=O)N[C@@H](CN[C@H]2CC[C@@H](N)CC2)Cc2ccc(C#N)cc2)cc1-c1ccc(CN[C@H](C)c2ccc(C)cc2)o1,enzyme activity,inhibitor,,1 µM,remaining activity,107%
O=C(Nc1cccnn1)N1CCN([C@@H]2CCOc3cc(C(F)(F)F)ccc32)CC1,enzyme activity,inhibitor,,20 µM,inhibition,-20%
CC(C)(C)c1cc(C=C(C#N)C#N)cc(Br)c1O,enzyme activity,inhibitor,,0.5 µM,remaining activity,98.3%
Cc1ncc(C)n2nc(/C=C/c3nc(N4CCCC4)cc(N4CCOCC4)n3)nc12,enzyme activity,inhibitor,,10 µM,inhibition,0%
N#CC1(c2ccccn2)CCN(Cc2cc(C(=O)O)c(=O)n3ccccc23)CC1,cell-free assay,,competition with immobilised ligand,1 µM,remaining binding,100%
COc1ncccc1-c1cnn2ccc(N3CCN(C(=O)OC(C)C)CC3)nc12,binding,,competition with immobilised ligand,1 µM,remaining binding,94%
